Measurements collected from several papers.
Compare with care: the assays were run in different laboratories.
Target: NUAK family SNF1-like kinase 1 (NUAK1, Homo sapiens, UniProt O60285)
Effect on: enzyme activity
Action: inhibitor
Residues used in one study (O60285 1-661): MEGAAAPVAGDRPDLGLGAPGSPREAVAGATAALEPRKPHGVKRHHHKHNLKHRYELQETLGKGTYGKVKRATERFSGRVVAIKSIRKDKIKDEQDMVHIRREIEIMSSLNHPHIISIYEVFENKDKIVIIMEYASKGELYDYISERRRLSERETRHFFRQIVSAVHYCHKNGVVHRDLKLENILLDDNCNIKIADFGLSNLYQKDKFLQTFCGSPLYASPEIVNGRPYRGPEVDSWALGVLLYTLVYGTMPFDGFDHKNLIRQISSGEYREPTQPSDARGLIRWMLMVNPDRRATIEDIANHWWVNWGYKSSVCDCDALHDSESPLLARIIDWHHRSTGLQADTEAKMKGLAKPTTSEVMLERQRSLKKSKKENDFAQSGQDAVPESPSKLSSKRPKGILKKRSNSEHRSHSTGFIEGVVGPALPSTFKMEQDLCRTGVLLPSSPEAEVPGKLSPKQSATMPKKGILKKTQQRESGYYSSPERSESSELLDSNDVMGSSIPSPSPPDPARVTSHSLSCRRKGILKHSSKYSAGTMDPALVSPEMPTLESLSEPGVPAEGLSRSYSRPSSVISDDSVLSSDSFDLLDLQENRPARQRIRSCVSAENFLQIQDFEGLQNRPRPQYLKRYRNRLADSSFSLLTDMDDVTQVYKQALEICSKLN

O=C(Nc1cnn(-c2csc(C(=O)NC3COC3)c2)c1)Nc1ccccc1Cl  remaining activity (5 µM): 97.9%
CC(C)(O)[C@H]1CC[C@H](Nc2ccc3ncc(-c4cccc(C(F)(F)F)c4)n3n2)CC1  remaining activity (1 µM): 72%
COc1cc(Nc2cnc(C#N)c(O[C@H](C)CN(C)C)n2)ncc1-c1cnn(C)c1  remaining activity (radiometric; 10 µM): 7%
CC(C)(C)c1nc2c(s1)c1nc(N)ncc1c1ccc(NS(=O)(=O)c3c(F)cccc3F)c(F)c12  remaining activity (radiometric; 1 µM): 95%
NS(=O)(=O)c1ccc(CNc2nc(Nc3cccc(CN4CCOCC4)c3)ncc2C2CC2)cc1  remaining activity (radiometric; 1 µM): 83%
CC(C)(C)c1nc(-c2cccc(NS(=O)(=O)c3c(F)cccc3F)c2F)c(-c2ccnc(N)n2)s1  remaining activity (radiometric; 1 µM): 101%
NS(=O)(=O)c1ccc(CNc2nc(Nc3cccc(NC(=O)N4CCCC4)c3)ncc2C2CC2)cc1  remaining activity (radiometric; 1 µM): 89%
Cc1cnc(NC2CCOCC2)nc1-n1cnc(C(=O)NC(CN)c2cc(F)cc(Cl)c2)c1 (stereo not drawn)  remaining activity (radiometric; 1 µM): 67%
O=C(Nc1cccc(Nc2ncc(Br)c(NCCc3cnc[nH]3)n2)c1)N1CCCC1  remaining activity (radiometric; 1 µM): 1%
COc1cc(Cl)c(C(=O)N[C@@H](CN[C@H]2CC[C@@H](N)CC2)Cc2ccc(C#N)cc2)cc1-c1ccc(CN[C@H](C)c2ccc(C)cc2)o1  remaining activity (1 µM): 92%
Oc1cccc(-c2nc(N3CCOCC3)c3oc4ncccc4c3n2)c1  remaining activity (10 µM): 98%
Cc1nn(CC(F)(F)F)cc1Nc1nccc(NCCCNC(=O)C2CCC2)n1  remaining activity (radiometric; 1 µM): 86%
Cc1sc(C(=O)NC2COC2)cc1-n1cc(NC(=O)Nc2c(F)cccc2Cl)cn1  remaining activity (10 µM): 96.9%
Cn1c(=O)n(-c2ccc(C(C)(C)C#N)cc2)c2c3cc(-c4cnc5ccccc5c4)ccc3ncc21  remaining activity (10 µM): 44%
Cc1ccc(C(=O)Nc2ccc(CN3CCN(C)CC3)c(C(F)(F)F)c2)cc1C#Cc1cnc2cccnn12  remaining activity (23.5 nM): 85%
